B1: Osa-1-4 twister ribozyme (parent)
chain: CCGCCUAACACUGCCAAUGCCGGUCCCAAGCCCGGAUAAAAGUGGAGGGGGCGG

This data set covers variants of B1. The experiment in a line: self-cleavage, relative activity (ratio to wild type); higher = more cleavage; co-transcriptional. The gist of the method: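 Relative activity is the fraction cleaved divided by that of the wild-type ribozyme. The library came from a DNA template for a 54-nucleotide Oryza sativa twister ribozyme, doped at the 48 positions downstream of the cleavage site with 97 % wild-type base and 1 % of each other base. After 2 h of in vitro transcription at 37 °C with co-transcriptional self-cleavage, the RNA was reverse-transcribed with a template-switching oligonucleotide, amplified by PCR and deep-sequenced, and reads with or without upstream sequence gave the cleavage status.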
Take A36G G47C: the self-cleavage was found to be 0.2. With A36G G47A the figure was 0.54. With A36G G47U the figure was 0.47; with A38C G49A, 0.1. A38C G49U: the self-cleavage was found to be 0.1. The figure for A38C G49C is 0.06; for A38C G42C it is 0.12.

Turning to A38C G42U, the self-cleavage is 0.07. With A38C G42A the figure was 0.35. The figure for A38C C11A is 0.74. The figure for A38C C11G is 0.5. On to A38C C11U, for which the self-cleavage was 0.92. The figure for A36U A41C is 0.99; for A36U A41U it is 1.02. The figure for A36U A41G is 0.68; for A38C A40U it is 0.6. With A38C A40G the figure was 0.84; with A38C A40C, 0.09. On to A36G G50A, for which the self-cleavage stood at 0.76. The figure for A36G G50U is 1.04; for A36G G50C it is 1.04; for A36U C52A it is 1.04. With A36U C52G the figure was 1.06; with A36U C52U, 1.06. The figure for A38C G22C is 0.09; for A38C G22A it is 1.04; for A38C G22U it is 0.87.

For the variant A36U G34A, the self-cleavage was determined as 0.86. With A36U G34C the figure was 0.66; with A36U G34U, 0.84. Consider A36G G51C, for which the self-cleavage was determined as 0.18. The figure for A36G G51A is 0.78. For A36G G51U, the self-cleavage was found to be 0.37. With A38C C33G the figure was 0.05. The figure for A38C C33U is 0.79. The figure for A38C C33A is 0.1. Regarding A38C C14U, the self-cleavage was 0.4.

Turning to A38C C14G, the self-cleavage was found to be 0.08. With A38C C14A the figure was 0.09; with A36G G49C, 0.08. With A36G G49A the figure was 0.24; with A36G G49U, 0.27. Turning to A38C A46G, the self-cleavage came out at 0.06. A38C A46U: the self-cleavage was found to be 0.07. For A38C A46C, the self-cleavage came out at 0.04. With A38C C26G the figure was 0.08; with A38C C26A, 0.07; with A38C C26U, 0.94. The figure for A36G G35A is 0.92; for A36G G35C it is 0.93; for A36G G35U it is 0.91. For the variant A38C G53C, the self-cleavage turned out to be 0.08.

Turning to A38C G53U, the self-cleavage turned out to be 0.24. With A38C G53A the figure was 0.84; with A38C G44U, 0.93. For the variant A38C G44C, the self-cleavage is 0.97. As to A38C G44A, the self-cleavage worked out at 0.99. With A36G G22U the figure was 0.57; with A36G G22A, 1.01; with A36G G22C, 0.07. The figure for A36U A46C is 0.08; for A36U A46G it is 0.09; for A36U A46U it is 0.08. In the case of A38C U24A, the self-cleavage turned out to be 0.16.

On to A38C U24C, for which the self-cleavage turned out to be 0.26. The figure for A38C U24G is 0.04; for A36U U37A it is 1.01; for A36U U37G it is 1.05. With A36U U37C the figure was 1.07; with A38C U37C, 1.

As to A38C U37A, the self-cleavage turned out to be 1.05. A38C U37G: the self-cleavage came out at 0.99. Take A36U G19C: the self-cleavage was found to be 0.67. With A36U G19U, the self-cleavage is 0.93.

With A36U G19A, the self-cleavage worked out at 0.48. For the variant A36G G44U, the self-cleavage worked out at 0.97. With A36G G44C, the self-cleavage was found to be 0.97. With A36G G44A the figure was 1.01; with A38C G19A, 0.64.

A38C G19C: the self-cleavage is 0.07. The figure for A38C G19U is 0.33; for A36G G34A it is 0.91; for A36G G34U it is 0.82. As for A36G G34C, the self-cleavage stood at 0.31. For A36U A38G, the self-cleavage was 1. On to A36U A38C, for which the self-cleavage stood at 1.02.

A36U A38U: the self-cleavage stood at 0.97. With A36U C33A the figure was 0.24. The figure for A36U C33G is 0.08.

Take A36U C33U: the self-cleavage is 0.89. With A36G G45C the figure was 0.07. The figure for A36G G45U is 0.21; for A36G G45A it is 0.54; for A38C C21G it is 0.07. With A38C C21A the figure was 0.27. A38C C21U: the self-cleavage was 0.92.

Consider A38C C9A, for which the self-cleavage is 0.37.

As for A38C C9G, the self-cleavage amounted to 0.83. With A38C C9U, the self-cleavage turned out to be 0.78.

On to U37C U43G, for which the self-cleavage amounted to 0.66. The figure for U37C U43A is 0.96; for U37C U43C it is 0.38; for A38C G34U it is 0.67. With A38C G34C the figure was 0.38; with A38C G34A, 0.85. The figure for A36G G54C is 1.01.

For A36G G54A, the self-cleavage was 1.04. The figure for A36G G54U is 0.98; for A36U C31U it is 0.95; for A36U C31G it is 0.07. As for A36U C31A, the self-cleavage was 0.03. The figure for A38C A41C is 0.91; for A38C A41U it is 1. Turning to A38C A41G, the self-cleavage was determined as 0.69. For A38C C25U, the self-cleavage is 0.88. With A38C C25A the figure was 0.07; with A38C C25G, 0.06. With A36G U24G the figure was 0.04.

Turning to A36G U24A, the self-cleavage amounted to 0.52. Regarding A36G U24C, the self-cleavage came out at 0.44.

As for A36U A8G, the self-cleavage is 0.71. The figure for A36U A8C is 0.09.

Take A36U A8U: the self-cleavage amounted to 0.34.

A38C G47U: the self-cleavage worked out at 0.22. With A38C G47C, the self-cleavage was 0.08. With A38C G47A the figure was 0.19; with A38C G13U, 0.03; with A38C G13C, 0.03. The figure for A38C G13A is 0.07; for A38C G48U it is 0.07; for A38C G48A it is 0.09. Consider A38C G48C, for which the self-cleavage stood at 0.08. The figure for A38C A39C is 0.86; for A38C A39U it is 0.96; for A38C A39G it is 0.96.

Regarding A36U G48A, the self-cleavage came out at 0.12.

Regarding A36U G48C, the self-cleavage amounted to 0.09.

Consider A36U G48U, for which the self-cleavage came out at 0.08. The figure for A36U C32G is 0.12; for A36U C32A it is 0.13; for A36U C32U it is 0.15. The figure for A36U G53U is 0.46. For the variant A36U G53A, the self-cleavage came to 0.94. The figure for A36U G53C is 0.11; for A38C C32U it is 0.13. The figure for A38C C32A is 0.09; for A38C C32G it is 0.09; for A36G U43C it is 0.74.

With A36G U43G, the self-cleavage is 0.64. A36G U43A: the self-cleavage was 0.92. As to A36U C9A, the self-cleavage was 0.47.

As for A36U C9G, the self-cleavage is 0.9. The figure for A36U C9U is 0.83; for A36U G42A it is 0.85. The figure for A36U G42U is 0.12.

With A36U G42C, the self-cleavage turned out to be 0.28. In the case of A36G G48U, the self-cleavage is 0.12. The figure for A36G G48C is 0.15; for A36G G48A it is 0.15.

A38C G50U: the self-cleavage is 1.04. With A38C G50A the figure was 0.75; with A38C G50C, 1.01. In the case of A36G G42C, the self-cleavage came to 0.24. Regarding A36G G42U, the self-cleavage was 0.08. The figure for A36G G42A is 0.8; for A38C G45A it is 0.32. With A38C G45C the figure was 0.05.

For the origin of these results see the RNAGym collection of RNA variant scans (doi:10.1002/anie.201605470).
